Data on 11 compounds can be found in ChEMBL document CHEMBL1132168, “Cycloalkanecarboxylic esters derived from lysergol, dihydrolysergol-I, and elymoclavine as partial agonists and antagonists at rat 5-HT2A receptors: pharmacological evidence that the indolo[4,3-fg]quinoline system of the ergolines is responsible for high 5-HT2A receptor affinity” (J Med Chem, 1999).

One may read the pA2 as the negative logarithm of the molar antagonist concentration that doubles the agonist concentration needed for the same response. Higher therefore signals higher antagonist potency.

Experiment [1] has as its target T1, 5-hydroxytryptamine receptor 2A (Rattus norvegicus, UniProt P14842). Kind of experiment: Blocking 5-HT2A receptor-mediated contractions of rat tail artery. It counts as functional, tissue-based. As to conditions: read-out: pA2 (converted). The gist of the method:
(§1)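 Endothelium-denuded rat ventral caudal artery segments (4–5 mm), isometric, resting force 5 mN. Segments were primed once with 5-HT 1 μM during 120 min equilibration. Prazosin 30 nM and cocaine 6 μM were present throughout. Two cumulative 5-HT curves were run 60 min apart, the second after 30–60 min with antagonist. pKP by Marano–Kaumann; pA2 by Schild or as apparent pA2. Mean ± SEM, n segments, ≥2 animals.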

Experiment [2] deals with 5-hydroxytryptamine receptor 1B (Homo sapiens, UniProt P28222). Kind of experiment: Affinity of compound towards 5-hydroxytryptamine 1B receptor in isolated guinea-pig iliac artery. In kind it is functional, tissue-based, Cavia porcellus. As to conditions: target entry is the homologue from another species; read-out: pA2 (converted). The gist of the method:
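Iliac artery segments (1–2 mm), resting force 5 mN. Krebs-Henseleit contained ketanserin 1 μM, mepyramine 0.3 μM, cimetidine 30 μM and cocaine 30 μM. […] Two 5-HT curves were run 80 min apart, the second after 45 min with compound.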

A short description of experiment [3]: Specificity towards 5-HT2A receptor to that of alpha-1 adrenoceptor. It counts as functional.
In experiment [4] the target is T2, Adrenergic receptor alpha-1 (Rattus norvegicus, UniProt P15823+P23944+P43140).
T2 sequence (P15823 whole entry): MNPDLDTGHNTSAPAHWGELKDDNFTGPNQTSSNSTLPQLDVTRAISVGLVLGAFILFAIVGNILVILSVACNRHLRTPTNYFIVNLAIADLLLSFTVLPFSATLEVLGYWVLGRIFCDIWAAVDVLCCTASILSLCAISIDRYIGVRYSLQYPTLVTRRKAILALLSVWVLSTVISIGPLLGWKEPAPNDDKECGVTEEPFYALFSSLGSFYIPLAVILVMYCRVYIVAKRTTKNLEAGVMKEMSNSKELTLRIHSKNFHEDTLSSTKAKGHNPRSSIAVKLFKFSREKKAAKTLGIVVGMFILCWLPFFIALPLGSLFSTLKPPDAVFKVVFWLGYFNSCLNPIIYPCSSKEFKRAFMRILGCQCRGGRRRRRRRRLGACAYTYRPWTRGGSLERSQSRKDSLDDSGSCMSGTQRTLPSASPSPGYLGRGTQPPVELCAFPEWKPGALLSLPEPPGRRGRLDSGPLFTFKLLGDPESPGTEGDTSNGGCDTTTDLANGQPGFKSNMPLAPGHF
T2 sequence (P23944 whole entry): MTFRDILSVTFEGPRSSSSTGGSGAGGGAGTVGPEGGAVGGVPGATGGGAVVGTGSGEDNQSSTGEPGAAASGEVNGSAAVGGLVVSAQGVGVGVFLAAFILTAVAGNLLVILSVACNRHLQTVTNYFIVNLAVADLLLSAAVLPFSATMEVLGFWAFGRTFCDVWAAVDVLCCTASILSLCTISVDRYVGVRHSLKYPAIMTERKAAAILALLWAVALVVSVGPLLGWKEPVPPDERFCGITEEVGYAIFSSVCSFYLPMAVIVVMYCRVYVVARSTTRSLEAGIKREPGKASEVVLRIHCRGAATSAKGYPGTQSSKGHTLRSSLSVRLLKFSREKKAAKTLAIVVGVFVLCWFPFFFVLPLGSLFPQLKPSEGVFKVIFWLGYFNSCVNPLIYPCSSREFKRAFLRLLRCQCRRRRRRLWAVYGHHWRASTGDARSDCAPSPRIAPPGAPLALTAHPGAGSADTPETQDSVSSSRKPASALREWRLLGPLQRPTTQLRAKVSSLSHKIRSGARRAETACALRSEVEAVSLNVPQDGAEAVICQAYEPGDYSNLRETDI
T2 sequence (P43140 whole entry): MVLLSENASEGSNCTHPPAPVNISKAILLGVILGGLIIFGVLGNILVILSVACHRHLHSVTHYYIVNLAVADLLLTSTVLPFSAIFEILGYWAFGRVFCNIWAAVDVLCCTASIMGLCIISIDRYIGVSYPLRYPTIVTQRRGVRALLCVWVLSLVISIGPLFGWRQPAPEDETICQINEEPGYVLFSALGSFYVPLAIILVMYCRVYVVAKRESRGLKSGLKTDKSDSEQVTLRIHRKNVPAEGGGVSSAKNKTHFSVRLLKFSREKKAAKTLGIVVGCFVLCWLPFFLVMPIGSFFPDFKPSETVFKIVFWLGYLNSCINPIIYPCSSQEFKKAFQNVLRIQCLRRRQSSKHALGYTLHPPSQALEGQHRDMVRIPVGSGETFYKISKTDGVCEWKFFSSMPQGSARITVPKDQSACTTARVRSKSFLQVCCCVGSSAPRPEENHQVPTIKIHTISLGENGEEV
Kind of experiment: Ability to block alpha-1 adrenergic receptor-mediated contractions of rat aorta. It counts as functional. The gist of the method: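 Endothelium-denuded rat thoracic aorta rings (4–6 mm) in modified Krebs-Henseleit, 37 °C, 95% O2/5% CO2, with (R,S)-propranolol 1 μM. Resting force 20 mN. During 140 min equilibration, rings were stimulated twice with (R)-phenylephrine 100 nM. Two cumulative phenylephrine contraction curves were run, without and then with antagonist added 30 min before.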

A short description of experiment [5]: Specificity of compound towards 5-HT2A receptor to that of 5-HT1B receptor. It counts as functional.
Experiment [6] deals with 5-hydroxytryptamine receptor 2A (Rattus norvegicus) (UniProt P14842). Kind of experiment: Intrinsic activity towards 5-HT2A receptor of rat tail artery. In kind it is functional, tissue-based. The procedure, abridged:
(§2)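 Endothelium-denuded rat caudal artery segments, resting force 5 mN, with prazosin 30 nM and cocaine 6 μM present. Two cumulative curves were run on each segment 60 min apart: first 5-HT, then the test agonist. pKP was taken from a Kenakin plot of equieffective 5-HT and agonist concentrations. Mean ± SEM from n segments, ≥2 animals.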

The target is the same in experiment [7]. Kind of experiment: Relative potency towards 5-HT2A receptor of rat tail artery. It counts as functional, tissue-based. The procedure, abridged: as §2
The target of experiment [8] is T1, 5-hydroxytryptamine receptor 2A. Kind of experiment: Partial agonism at 5-HT2A receptor was evaluated in presence of ketanserin (3-10 nM) in isolated rat tail artery. In kind it is functional, tissue-based. As to conditions: read-out: pA2 (converted). The procedure, abridged:
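Rat caudal artery, endothelium removed, with prazosin 30 nM and cocaine 6 μM present. A 5-HT curve was followed after 60 min by a cumulative agonist curve, with ketanserin 3 nM added 30 min beforehand. The rightward shift was compared with that in control segments run without ketanserin.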

The target in experiment [9] is 5-hydroxytryptamine receptor 2A (Rattus norvegicus) (UniProt P14842). Kind of experiment: Effectiveness in blocking 5-HT2A receptor-mediated contractions of rat tail artery. In kind it is functional, tissue-based. The procedure, abridged:
as §1

The target of experiment [10] is T1, 5-hydroxytryptamine receptor 2A. Kind of experiment: Effectiveness of compound in blocking 5-hydroxytryptamine 2A receptor-mediated contractions of rat tail artery. In kind it is functional, tissue-based. The note with it: read-out: pA2 (converted). The procedure, abridged: as §1
In experiment [11] the target is 5-hydroxytryptamine receptor 2A (Rattus norvegicus) (UniProt P14842). The note with it: Tail.
Sequence of 5-hydroxytryptamine receptor 2A (Rattus norvegicus) (P14842 whole entry): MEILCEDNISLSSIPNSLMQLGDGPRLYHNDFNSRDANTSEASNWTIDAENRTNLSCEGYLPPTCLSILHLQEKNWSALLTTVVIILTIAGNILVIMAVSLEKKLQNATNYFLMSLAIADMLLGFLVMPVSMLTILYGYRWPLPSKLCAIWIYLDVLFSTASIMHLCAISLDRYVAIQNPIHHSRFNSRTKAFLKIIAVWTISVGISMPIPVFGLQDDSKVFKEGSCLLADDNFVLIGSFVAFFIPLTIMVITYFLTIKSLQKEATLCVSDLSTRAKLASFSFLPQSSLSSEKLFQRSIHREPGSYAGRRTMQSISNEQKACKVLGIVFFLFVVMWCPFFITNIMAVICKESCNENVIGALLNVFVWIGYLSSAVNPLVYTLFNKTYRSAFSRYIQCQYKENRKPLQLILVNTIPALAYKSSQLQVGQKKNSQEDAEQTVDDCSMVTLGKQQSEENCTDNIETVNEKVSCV

“And” between values parts separate entries of the source, which are not always exact repeats. Equal values may be shown once.

T1 sequence (P14842 whole entry): as above
Sequence of 5-hydroxytryptamine receptor 1B (P28222 whole entry): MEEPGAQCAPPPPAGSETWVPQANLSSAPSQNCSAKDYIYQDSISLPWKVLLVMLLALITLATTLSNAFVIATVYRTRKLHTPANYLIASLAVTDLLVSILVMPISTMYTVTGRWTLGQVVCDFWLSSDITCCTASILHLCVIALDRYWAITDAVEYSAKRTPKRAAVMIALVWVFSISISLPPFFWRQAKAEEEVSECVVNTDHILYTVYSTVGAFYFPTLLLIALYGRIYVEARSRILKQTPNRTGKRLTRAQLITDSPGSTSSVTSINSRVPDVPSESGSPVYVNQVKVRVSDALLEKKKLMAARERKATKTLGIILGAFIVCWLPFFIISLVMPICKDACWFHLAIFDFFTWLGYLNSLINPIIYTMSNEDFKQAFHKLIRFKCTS

On to `CC(C)n1cc2c3c(cccc31)[C@H]1C=C(CO)CN(C)[C@@H]1C2.O=C(O)/C=C\C(=O)O`, for which the Kb in experiment [1] was 0.724 nM; in experiment [2] it was 851 nM. Moreover, the figures for the Specificity in [3] and in [5] were 2820 and 1180, respectively. The same compound had a pA2 in [4] of 5.69.

Turning to `CN1C[C@H](COC(=O)C2CCCCCC2)C=C2c3cccc4[nH]cc(c34)C[C@H]21.O=C(O)/C=C\C(=O)O`, the Intrinsic activity in experiment [6] is 0.18. Further, the Relative potency in experiment [7] turned out to be 14%. Moreover, in experiment [8], the Kb is 0.776 nM. Also, the pKp in experiment [9] is 6.71 and 6.35. In experiment [3], this compound had a Specificity of 95. In [4], the pA2 turned out to be 4.73.

With `CN1C[C@H](COC(=O)C2CCC2)C=C2c3cccc4[nH]cc(c34)C[C@H]21.O=C(O)/C=C\C(=O)O`, the Intrinsic activity in experiment [6] worked out at 0.13. Also, in experiment [7], the Relative potency stood at 185%. Also, the Kb in [8] was 0.741 nM. Further, the pKp in experiment [9] was 7.76 and 7.36. In experiment [3], the Specificity came to 174. In experiment [4], this compound registered a pA2 of 5.52.

In the case of `CC(C)n1cc2c3c(cccc31)[C@H]1C[C@@H](CO)CN(C)[C@@H]1C2.O=C(O)/C=C\C(=O)O`, the Kb in experiment [1] was 3.16 nM; in [2] it was 1860 nM. In addition, the values for the Specificity in [3] and in experiment [5] were 240 and 589, respectively. Also, the pA2 in experiment [4] is listed as 6.12.

Consider `CC(C)n1cc2c3c(cccc31)C1=C[C@@H](CO)CN(C)[C@@H]1C2.O=C(O)/C=C\C(=O)O`, for which the results for the Kb in experiment [1] and in [2] were 0.708 nM and 209 nM, respectively. For the same compound, the Specificity in experiment [3] came to 1260; in [5], 295. Further, the pA2 in experiment [4] is 6.05.

For `CC(C)n1cc2c3c(cccc31)C1=C[C@@H](COC(=O)C3CCCCCC3)CN(C)[C@@H]1C2.O=C(O)/C=C\C(=O)O`, the Kb in [10] is 17.8 nM. The Specificity in experiment [3] is 661. In experiment [4], this compound displayed a pA2 of 4.93.

For the compound `CN1C[C@H](COC(=O)C2CCCCC2)C=C2c3cccc4[nH]cc(c34)C[C@H]21.O=C(O)/C=C\C(=O)O`, the Intrinsic activity in experiment [6] stood at 0.18. The compound also displayed a Relative potency in experiment [7] of 49%. Also, the Kb in experiment [8] was 0.661 nM. The pKp in experiment [9] was 6.92; in experiment [11] it was 6.88. Besides, in experiment [3], the Specificity was found to be 68. Also, the pA2 in experiment [4] is 5.05.

The compound `CN1C[C@H](CO)C=C2c3cccc4[nH]cc(c34)C[C@H]21` returned an Intrinsic activity in experiment [6] of 0.18. In [7], this compound came in with a Relative potency of 74%. Moreover, the Kb in experiment [8] is 0.794 nM. This compound came in with a pKp in experiment [9] of 6.88.

As for `CC(C)n1cc2c3c(cccc31)[C@H]1C[C@@H](COC(=O)C3CC3)CN(C)[C@@H]1C2.O=C(O)/C=C\C(=O)O`, the Kb in [10] is 6.03 nM. Moreover, the Specificity in experiment [3] was 468. In addition, in experiment [4], the pA2 is given as 5.55.

The compound `CN1C[C@H](COC(=O)C2CCCC2)C=C2c3cccc4[nH]cc(c34)C[C@H]21.O=C(O)/C=C\C(=O)O` came in with an Intrinsic activity in [6] of 0.11. The Relative potency in experiment [7] was 128%. The Kb in experiment [8] is 0.741 nM. Besides, in experiment [9], the pKp is 7.4 and 7.27. Also, the Specificity in [3] amounted to 120. This compound also gave a pA2 in experiment [4] of 5.32.

Compound `CN1C[C@H](COC(=O)C2CC2)C=C2c3cccc4[nH]cc(c34)C[C@H]21.O=C(O)/C=C\C(=O)O` registered an Intrinsic activity in experiment [6] of 0.21. In addition, the Relative potency in experiment [7] was determined as 331%. In addition, the Kb in experiment [8] was 0.741 nM. This compound displayed a Specificity in [3] of 55. The compound further came in with a pA2 in [4] of 6.66.
